Legend:
[1] = Cytotoxicity against human KBV1 cells expressing MDR1 by MTA assay; type: functional, cell-based; conditions: KB-V1
Summary of the method: (§1)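 MTT microtiter assay. Cells were kept at 37 °C in 5% CO2 in RPMI with 10% heat-inactivated FBS, 2 mM L-glutamine and penicillin/streptomycin. Continuous exposure to a range of drug concentrations for four days, then MTT read-out. Drug-free control included. IC50 from at least two assays, each in six replicate wells.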

[2] = Cytotoxicity against human KBH5.0 cells expressing efflux transporter BCRP by MTA assay; type: functional, cell-based; conditions: KBH5.0 cell; summary of the method: as §1
[3] = Cytotoxicity against human RPMI8402 cells by MTA assay; type: functional, cell-based; conditions: RPMI 8402; summary of the method: as §1
[4] = Cytotoxicity against wild type human KB3-1 cells by MTA assay; type: functional, cell-based; conditions: KB 3-1; summary of the method: as §1
[5] = tested on: MIA PaCa-2; test: Cytotoxicity against human MIAPaCa2 cells; type: functional, cell-based
[6] = tested on: Nucleic Acid; test: Thermal stabilization of Salmon testes duplex DNA assessed as change in transition temperature at 15 uM after 4 hrs by temperature-dependent spectrophotometry in presence of 150 mM K+ ions; type: nucleic-acid assay; conditions: Salmonidae
Summary of the method: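 Salmon testes duplex DNA at 30 μM base pair with ligand at 15 μM. Buffer 10 mM potassium phosphate pH 7.5 with 132 mM KCl (150 mM K+). DNA preheated at 90 °C for 5 min and cooled slowly over 4 hr. Temperature-dependent absorbance recorded in 1 cm quartz cells.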

[7] = tested on: Nucleic Acid; test: Thermal stabilization of human G-quadruplex d[T2G3(T2AG3)3A] DNA assessed as change in transition temperature at 20 uM after 4 hrs by temperature-dependent spectrophotometry in presence of 150 mM K+ ions; type: nucleic-acid assay
Summary of the method: (§2)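 UV melting in 1 cm quartz cells. Sample held 5 μM strand of hTel DNA 24mer or AurA RNA 22mer, with ligand at 20 μM. Buffer 10 mM potassium phosphate pH 7.5 plus 132 mM KCl (150 mM K+ total). Nucleic acids preheated at 90 °C for 5 min and slowly cooled over 4 hr before use. AurA transition followed at 295 nm.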

[8] = tested on: Nucleic Acid; test: Thermal stabilization of […] poly(rA).poly(rU) duplex RNA assessed as change in transition temperature at 15 uM after 4 hrs by temperature-dependent spectrophotometry in presence of 150 mM K+ ions; type: nucleic-acid assay
[9] = tested on: Mus musculus; test: (§3) Toxicity in NCR nu/nu mouse xenografted with human MDA-MB-435 cells assessed as average body weight at an escalating dose of 25 to 42 mg/kg, ip administered on day 10 post-implantation followed by subsequent dose regimen of 3 times a week on alternative days for 3 weeks measured on day 35 (RVb = 24.6 +/- 1.3 g); type: organism-based; parameters: dose 25-42 mg/kg, route intraperitoneal; conditions: in vivo, 504 h
Summary of the method: (§4)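 Female NCR/NU NU mice with sc MDA-MB-435 flank xenografts. Seven mice dosed ip 3× weekly on alternate days, escalating weekly from 25 through 32 to 42 mg/kg. Controls received 150 μl 10 mM citrate. Individual body weights taken at least twice weekly. Average ± standard deviation given for days 17, 24, 31 and 35.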

[10] = tested on: MDA-MB-435; test: (§5) Antitumor activity against human MDA-MB-435 cells xenografted in NCR nu/nu mouse at an escalating dose of 25 to 42 mg/kg, ip administered on day 10 post-implantation followed by subsequent dose regimen of 3 times a week on alternative days for 3 weeks measured after 35 days relative to control; type: functional; conditions: dose mg/kg 25-42; route intraperitoneal
Summary of the method: (§6)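 Female NCR/NU NU mice, about 9 weeks old. Inoculated sc on the right flank with 1.5×10^6 MDA-MB-435 cells in 0.1 mL RPMI 1640. Groups of seven matched by tumor volume. Given ip 3× weekly on alternate days in escalating weekly doses. Control received 150 μl 10 mM citrate. Tumor volume (l × w^2)/2 measured by microcaliper at least twice weekly. % T/C = treated/control mean volume.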

[11] = tested on: Nucleic Acid; test: Thermal stabilization of r[AG4CG2CUG2UCG2AGUG2C] sequence of quadruplex RNA assessed as change in transition temperature at 20 uM after 4 hrs by temperature-dependent spectrophotometry in presence of 150 mM K+ ions; type: nucleic-acid assay; summary of the method: as §2
[12] = tested on: Mus musculus; test: as §3, with “day 24” for “day 35”, “= 22.5” for “= 24.6”, “+/- 1.5” for “+/- 1.3”; type: organism-based; parameters: dose 25-42 mg/kg, route intraperitoneal; conditions: in vivo, 504 h; summary of the method: as §4
[13] = tested on: MDA-MB-435; test: as §5, with “mouse assessed as tumor volume” for “mouse”, “(RVb = > 1350 mm'3)” for “relative to control”; type: functional; conditions: dose mg/kg 25-42; route intraperitoneal; summary of the method: as §6
[14] = tested on: Mus musculus; test: as §3, with “day 31” for “day 35”, “= 23.9” for “= 24.6”, “+/- 1” for “+/- 1.3”; type: organism-based; parameters: dose 25-42 mg/kg, route intraperitoneal; conditions: in vivo, 504 h; summary of the method: as §4
[15] = tested on: Mus musculus; test: as §3, with “day 17” for “day 35”, “= 22” for “= 24.6”, “+/- 1.8” for “+/- 1.3”; type: organism-based; parameters: dose 25-42 mg/kg, route intraperitoneal; conditions: in vivo, 504 h; summary of the method: as §4
[16] = tested on: Mus musculus; test: Toxicity in NCR nu/nu mouse xenografted with human MDA-MB-435 cells assessed as average body weight at 20 mg/kg, ip administered 3 times a week for 4 weeks measured on day 31 (RVb = 23.9 +/- 1 g); type: organism-based; parameters: dose 20 mg/kg, route intraperitoneal; conditions: in vivo, 672 h
[17] = tested on: MDA-MB-435; test: Antitumor activity against human MDA-MB-435 cells xenografted in NCR nu/nu mouse at 20 mg/kg, ip administered 3 times a week for 4 weeks measured after 35 days post-implantation relative to control; type: functional; conditions: route intraperitoneal
Summary of the method: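 Female NCR/NU NU mice bearing sc flank MDA-MB-435 xenografts (1.5×10^6 cells), groups matched by tumor volume. Eight mice dosed ip at 20 mg/kg, 3× weekly for four weeks from day 0. Tumor volume (l × w^2)/2 measured by caliper at least twice weekly. % T/C = average treated volume over citrate-control volume.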

SMILES	IC50 [1] [nM]	IC50 [2] [nM]	IC50 [3] [nM]	IC50 [4] [nM]	further results
O=C(NCCc1cc2cc(c1)CNC(=O)c1coc(n1)-c1coc(n1)-c1cc(Br)cc(n1)-c1nc(co1)-c1nc(co1)C(=O)NC2)OCc1ccccc1	> 10000	> 10000	1000	600	–
O=C1NCc2cc(Br)cc(c2)CNC(=O)c2coc(n2)-c2coc(n2)-c2cc(Br)cc(n2)-c2nc(co2)-c2nc1co2	> 10000	> 10000	> 10000	> 10000	–
O=C1NCCNCCNC(=O)c2coc(n2)-c2coc(n2)-c2cccc(n2)-c2nc(co2)-c2nc1co2	> 10000	> 10000	> 10000	4000	–
O=C1NCc2cc(Br)cc(c2)CNC(=O)c2coc(n2)-c2coc(n2)-c2cccc(n2)-c2nc(co2)-c2nc1co2	> 10000	1000	300	60	–
O=C(NCCc1cc2cc(c1)CNC(=O)c1coc(n1)-c1coc(n1)-c1cccc(n1)-c1nc(co1)-c1nc(co1)C(=O)NC2)OCc1ccccc1	> 10000	> 10000	120	120	–
O=C1NCc2cccc(c2)CNC(=O)c2coc(n2)-c2coc(n2)-c2cc(Br)cc(n2)-c2nc(co2)-c2nc1co2	2000	1000	300	150	–
O=C1NCc2cccc(c2)CNC(=O)c2coc(n2)-c2csc(n2)-c2cccc(n2)-c2nc(co2)-c2nc1co2	> 10000	> 10000	1000	260	–
CC(C)[C@@H]1NC(=O)c2coc(n2)-c2coc(n2)-c2coc(n2)[C@H](C(C)C)NC(=O)c2coc(n2)-c2coc(n2)-c2coc1n2 [HEXAOXAZOLE DIVALINE]	8500	500	600	400	IC50 [5]: 500 nM
O=C1NCc2cccc(c2)CNC(=O)c2coc(n2)-c2coc(n2)-c2cc(OCCCN3C(=O)c4ccccc4C3=O)cc(n2)-c2nc(co2)-c2nc1co2	> 10000	> 10000	4500	400	–
NCCc1cc2cc(c1)CNC(=O)c1coc(n1)-c1coc(n1)-c1cccc(n1)-c1nc(co1)-c1nc(co1)C(=O)NC2	> 10000	140	90	30	deltaT [6]: 0 °C; deltaT [7]: 21 °C; deltaT [8]: 0.5 °C
CN(C)CCc1cc2cc(c1)CNC(=O)c1coc(n1)-c1coc(n1)-c1cccc(n1)-c1nc(co1)-c1nc(co1)C(=O)NC2	> 10000	550	180	40	Activity [9]: 21.2 g; T/C [10]: 27.7%; deltaT [6]: 0 °C; deltaT [11]: 37 °C; Activity [12]: 20.2 g; Activity [13]: <400 mm3; deltaT [7]: 20.5 °C; Activity [14]: 20.9 g; deltaT [8]: 0.5 °C; Activity [15]: 19.7 g
O=C1NCc2cc(Br)cc(c2)CNC(=O)c2coc(n2)-c2coc(n2)-c2cc(OCCCN3C(=O)c4ccccc4C3=O)cc(n2)-c2nc(co2)-c2nc1co2	> 10000	> 10000	1000	1000	–
O=C(NCCc1cc2cc(c1)CNC(=O)c1coc(n1)-c1coc(n1)-c1cc(OCCCN3C(=O)c4ccccc4C3=O)cc(n1)-c1nc(co1)-c1nc(co1)C(=O)NC2)OCc1ccccc1	> 10000	> 10000	> 10000	> 10000	–
O=C1NCc2cc(CCNC(=O)C(F)(F)F)cc(c2)CNC(=O)c2coc(n2)-c2coc(n2)-c2cccc(n2)-c2nc(co2)-c2nc1co2	> 10000	> 10000	170	70	–
O=C1NCc2cccc(c2)CNC(=O)c2coc(n2)-c2csc(n2)-c2cccc(n2)-c2nc(cs2)-c2nc1co2	> 10000	> 10000	> 10000	> 10000	deltaT [6]: 0 °C; deltaT [7]: 0 °C; deltaT [8]: 0 °C
NCCCOc1cc2nc(c1)-c1nc(co1)-c1nc(co1)C(=O)NCc1cccc(c1)CNC(=O)c1coc(n1)-c1coc-2n1	> 10000	> 10000	5000	3000	–
O=C1NCc2cccc(n2)CNC(=O)c2coc(n2)-c2coc(n2)-c2cccc(n2)-c2nc(co2)-c2nc1co2	> 5000	> 5000	> 5000	> 5000	–
CCc1c2c(nc3ccc(OC(=O)N4CCC(N5CCCCC5)CC4)cc13)-c1cc3c(c(=O)n1C2)COC(=O)[C@]3(O)CC [IRINOTECAN]	–	–	–	–	Activity [16]: 18.4 g; T/C [17]: 6.1%
O=C1NCc2cccc(c2)CNC(=O)c2coc(n2)-c2coc(n2)-c2cccc(n2)-c2nc(co2)-c2nc1co2	4500	1500	1050	1200	deltaT [6]: 0 °C; deltaT [7]: 7.5 °C; deltaT [8]: 0 °C

Source: ChEMBL document CHEMBL1157908, “Macrocyclic pyridyl polyoxazoles: selective RNA and DNA G-quadruplex ligands as antitumor agents” (J Med Chem, 2010)
